Laboratory results as given in ChEMBL document CHEMBL1124612, “Synthesis and structure-activity relationships of a series of anxioselective pyrazolopyridine ester and amide anxiolytic agents” (J Med Chem, 1989).
Calls of active or inactive are those of the source. The calls are words filed in the database; no cut-off is given here.

Tests used:
[1] = molecular target: T1, GABA-A receptor; anion channel (Rattus norvegicus) (UniProt O09028+P15431+P18506+P18508+P19969+P20236+P23574+P23576+P28471+P28473+P30191+P62813+P63079+P63138+Q91ZM7+Q9ES14); assay: Displacement of [3H]flunitrazepam from GABA-A benzodiazepine receptor of rat cerebral cortex at 800 nM; assay type: tissue-based
Procedure, shortened: (§1)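 Rat cerebral cortex membranes were incubated with [3H]flunitrazepam in the presence of the test agent at a single concentration (nM), run in triplicate with under 7% variation between values. Binding is reported as % inhibition of [3H]flunitrazepam binding.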

Rattus norvegicus [2] = assay: Minimum effective dose (ip) tested for its anxiolytic activity in rat using the shock-induced suppression of drinking (SSD) test; NS is No Significant activity at 25 mg/Kg; assay type: functional, organism-based
Procedure, shortened: (§2)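 Shock-induced suppression of drinking (Vogel-type conflict) in rats, with compounds given intraperitoneally at one or more dose levels, 8 rats per dose. MED is the lowest dose giving a significant increase (p < 0.05, Student's t test) in the mean number of shocks taken versus vehicle control.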

Rattus norvegicus [3] = assay: Minimum effective dose (po) tested for its anxiolytic activity in rat using the shock-induced suppression of drinking (SSD) test; NS is No Significant activity at 100 MG/kG; assay type: functional, organism-based; settings: 100 M
Procedure, shortened: (§3)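 Rats (n = 8 per dose) were dosed orally at one or more levels and then run in the shock-induced suppression of drinking conflict test. MED is the dose producing a significant rise (p < 0.05, Student's t test) in mean shocks accepted relative to vehicle-treated controls.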

[4] = molecular target: GABA-A receptor; anion channel; assay: (§4) Inhibition of [3H]flunitrazepam binding to GABA-A benzodiazepine receptor of rat cerebral cortex; assay type: tissue-based
Rattus norvegicus [5] = assay: Compound was tested in vivo for antagonistic activity against metrazole-induced convulsions in rat; assay type: functional
Rattus norvegicus [6] = assay: Minimum effective dose (po) tested for its anxiolytic activity in rat using the shock-induced suppression of drinking (SSD) test.; assay type: functional; settings: read-out: MED; procedure, shortened: as §3
Rattus norvegicus [7] = species: Rattus norvegicus; assay: Compound was tested for activity against ethanol-induced impairment of rotarod performance in rat.; assay type: functional
Rattus norvegicus [8] = assay: Compound was tested in vivo for activity to induce sedation or ataxia in rat using rotarod test; assay type: functional
[9] = Ethanol interaction ratio (EIR) of the compound.; assay type: ADME
Procedure, shortened: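 Ratio computed as rat rotorod ED50 for drug given with ethanol (mg/kg) divided by the SSD minimum effective dose (mg/kg), both orally. The SSD MED is the lowest dose (N=8/dose) giving a significant rise (p < 0.05, Student's t test) in mean shocks taken versus vehicle in the rat shock-induced suppression of drinking test.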

Rattus norvegicus [10] = species: Rattus norvegicus; assay: Sedative liability index (SLI) to indicate the separation between the anxiolytic and ataxic doses in rats; assay type: functional
Procedure, shortened: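 Ratio computed as rat rotorod ED50 (mg/kg) divided by the SSD minimum effective dose (mg/kg), with both given orally. The SSD MED is the lowest dose (N=8/dose) giving a significant increase (p < 0.05, Student's t test) in mean shocks taken over vehicle control in the rat shock-induced suppression of drinking test.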

Monkey = assay: Compound was tested for activity using primate conflict test in monkey.; assay type: functional; settings: Cercopithecidae, in Primates; read-out: MED
[11] = molecular target: T1, GABA-A receptor; anion channel (Rattus norvegicus); assay: Displacement of [3H]flunitrazepam from GABA-A benzodiazepine receptor of rat cerebral cortex at 5000 nM; assay type: tissue-based; procedure, shortened: as §1
Rattus norvegicus [12] = assay: Minimum effective dose (ip) tested for its anxiolytic activity in rat using the shock-induced suppression of drinking (SSD) test; NS is No Significant activity at 160 mg/Kg; assay type: functional, organism-based; procedure, shortened: as §2
[13] = molecular target: GABA-A receptor; anion channel; assay: Inhibition of [3H]flunitrazepam binding to GABA-A benzodiazepine receptor of rat cortex
Rattus norvegicus [14] = species: Rattus norvegicus; assay: Compound was tested for activity against ethanol-induced impairment of rota rod performance in rat.; assay type: functional
[15] = molecular target: GABA-A receptor; anion channel; assay: Inhibition of [3H]flunitrazepam binding to GABA-A benzodiazepine receptor of rat cerebellum; assay type: tissue-based
[16] = tested on: GABA-A receptor; anion channel; assay: Inhibition of [3H]flunitrazepam binding to GABA-A benzodiazepine receptor of rat cerebral cortex (Not Significant at 5000 nM); assay type: tissue-based; procedure, shortened: as §1
Rattus norvegicus [17] = assay: Minimum effective dose (ip) tested for its anxiolytic activity in rat using the shock-induced suppression of drinking (SSD) test; NS is No Significant activity at 5 mg/Kg; assay type: functional, organism-based; procedure, shortened: as §2
Rattus norvegicus [18] = assay: Minimum effective dose (po) tested for its anxiolytic activity in rat using the shock-induced suppression of drinking (SSD) test; NS is No Significant activity at […]; assay type: functional, organism-based; procedure, shortened: as §3
[19] = molecular target: T1, GABA-A receptor; anion channel (Rattus norvegicus); assay: Displacement of [3H]flunitrazepam from GABA-A benzodiazepine receptor of rat cerebral cortex at 500 nM; assay type: tissue-based; procedure, shortened: as §1
Rattus norvegicus [20] = assay: Minimum effective dose (ip) tested for its anxiolytic activity in rat using the shock-induced suppression of drinking (SSD) test; NS is No Significant activity at […]; assay type: functional, organism-based; procedure, shortened: as §2
Rattus norvegicus [21] = assay: Minimum effective dose (po) tested for its anxiolytic activity in rat using the shock-induced suppression of drinking (SSD) test; NS is No Significant activity at 50 mg/Kg; assay type: functional, organism-based; procedure, shortened: as §3
[22] = molecular target: T1, GABA-A receptor; anion channel (Rattus norvegicus); assay: Displacement of [3H]flunitrazepam from GABA-A benzodiazepine receptor of rat cerebral cortex at 50 nM; assay type: tissue-based; procedure, shortened: as §1
[23] = molecular target: GABA-A receptor; anion channel; assay: as §4; assay type: tissue-based; remark: listed apart in the source
Procedure, shortened: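 [3H]Flunitrazepam displacement from rat cerebral cortex benzodiazepine receptors, run in triplicate with under 7% variation between values. IC50 is the concentration (nM) giving half-maximal inhibition of binding, determined from three or more concentrations.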

CCOC(=O)c1c(C)nc2c(cnn2CC)c1N(C)C
inhibition [1]: 13%
MED (Rattus norvegicus [2]): inactive

C=CCOC(=O)c1cnc2c(cnn2CCCCC)c1N
MED (Rattus norvegicus [3]): inactive
IC50 [4]: 16 nM

CN1C(=O)CN=C(c2ccccc2)c2cc(Cl)ccc21 [DIAZEPAM]
ED50 (Rattus norvegicus [5]): 8.4 mg/kg
minimal effective dose (Rattus norvegicus [6]): 5 mg/kg
ED50 (Rattus norvegicus [7]): 2.5 mg/kg
ED50 (Rattus norvegicus [8]): 10.2 mg/kg
EIR [9]: 0.5
SLI (Rattus norvegicus [10]): 2
minimal effective dose (Monkey): 1.6 mg/kg

CCOC(=O)c1cc2cnn(CC)c2nc1C
inhibition [11]: 14%
NS (Rattus norvegicus [12]): inactive

C=CCNC(=O)c1cnc2c(cnn2CCC#CC)c1N
IC50 [13]: 81 nM
ED50 (Rattus norvegicus [14]): 3.1 mg/kg
ED50 (Rattus norvegicus [5]): 1 mg/kg
minimal effective dose (Rattus norvegicus [6]): 0.8 mg/kg
ED50 (Rattus norvegicus [8]): 25.1 mg/kg
EIR [9]: 3.9
IC50 [15]: 19 nM
IC50 [4]: 81 nM
SLI (Rattus norvegicus [10]): 31.4
minimal effective dose (Monkey): 3.1 mg/kg

CCCNc1c(C(=O)OCC)c(C)nc2c1cnn2CC
IC50 [16]: Not Active
MED (Rattus norvegicus [17]): inactive

CCCCCn1ncc2c(N)c(C(=O)OCC)c(C(C)C)nc21
MED (Rattus norvegicus [18]): inactive
inhibition [19]: 54%

CCCCCn1ncc2c(N)c(C(=O)OCC)c(CC)nc21
MED (Rattus norvegicus [20]): inactive
IC50 [4]: 302 nM

CCCCCn1ncc2c(N)c(C(=O)NCCCC)c(C)nc21
MED (Rattus norvegicus [21]): inactive
inhibition [11]: 31%

C=CCNC(=O)c1c(C)nc2c(cnn2CCCCC)c1N
inhibition [22]: 0%
minimal effective dose (Rattus norvegicus [6]): 50 mg/kg

C#CCCCn1ncc2c(N)c(C(=O)NCC=C)cnc21
IC50 [23]: 9.3 nM
minimal effective dose (Rattus norvegicus [6]): 6.3 mg/kg
